# Screening data deposited in PubChem BioAssay by several laboratories.
# NPY2 pot ag: potentiators or agonists of human neuropeptide Y receptor Y2; P49146; cells expressing NPY-Y2, potentiator/agonist read-out; activation, % at 3.6 µM; actives 0.45% (n = 220,000); AID 1359; in the data active = activation above about 27%;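 also: cells stimulated with NPY near EC25 plus isoproterenol at EC100; 0% = vehicle plus submaximal agonist and 100% = vehicle plus saturating agonist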
# Target sequence (P49146 whole entry, looked up): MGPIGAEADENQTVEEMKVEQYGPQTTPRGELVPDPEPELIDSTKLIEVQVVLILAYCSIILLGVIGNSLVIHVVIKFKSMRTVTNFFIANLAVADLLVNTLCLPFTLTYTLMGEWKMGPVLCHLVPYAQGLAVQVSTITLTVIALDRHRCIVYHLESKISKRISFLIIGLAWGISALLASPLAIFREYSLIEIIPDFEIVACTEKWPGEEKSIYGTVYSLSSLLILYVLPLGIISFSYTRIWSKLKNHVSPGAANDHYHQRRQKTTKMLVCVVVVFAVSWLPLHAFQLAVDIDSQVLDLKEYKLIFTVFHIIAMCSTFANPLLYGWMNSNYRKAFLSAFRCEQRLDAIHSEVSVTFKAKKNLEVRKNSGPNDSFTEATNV
# NPY Y1 blocker: blocks the human neuropeptide Y Y1 receptor | P25929 | HEK293-CNG Y1 cells, membrane potential fluorescence; NPY at EC95, then isoproterenol | inhibition, % at 3.6 µM | actives 1% (n = 200,000) | AID 1040;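 active = inhibition above the campaign mean inhibition of all tested compounds plus 3 SD, cut at about 20% in these data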;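 also: 0% = DMSO wells given NPY plus isoproterenol and 100% = isoproterenol alone without NPY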
#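 Assay system: HEK293 cells with Y1 receptor plus CNG channel | Probe or stimulus: NPY (25 nM), isoproterenol (1 µM), Ro 20-1724 (25 µM) | Timing: Compound incubation 1 h at room temperature, readout 45 min post-stimulation | Measured by: Membrane-potential fluorescent dye readout | Benchmarks: High control isoproterenol alone, low control NPY with isoproterenol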
# NPY Y2 blocker: antagonists of human neuropeptide Y receptor Y2 | P49146 | NPY-Y2 expressing cells, antagonist mode | inhibition, % at 2.7 µM | actives 0.99% (n = 140,000); in the data active = inhibition above about 17%;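 also: 0% = vehicle with agonist challenge and 100% = reference antagonist with challenge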
# PGE2 EP2 inh: blocks the human prostaglandin E2 receptor EP2; P43116; C6 glioma cells expressing human EP2, cAMP TR-FRET; cells stimulated with saturating PGE2; inhibition, % at 25 µM; actives 0.52% (n = 260,000); AID 1422;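 active = percent inhibition above 40 after rounding to a whole number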;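 also: rat C6 glioma host cells with rolipram phosphodiesterase inhibitor present; the protocol text gives 20 µM as final concentration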
# NPY-Y1 PAM-ag: potentiators or agonists of human neuropeptide Y receptor Y1. P25929. NPY-Y1 expressing cells, potentiator/agonist activation. activation, % at 3.6 µM. actives 0.37% (n = 220,000). AID 1304; in the data active = activation above about 33%, passing the limit was not always enough;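 also: cells stimulated with NPY at EC10 then isoproterenol at EC100; 0% = low agonist plus stimulus and 100% = saturating agonist plus stimulus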
# EP2 modulator: modulates human prostaglandin E2 receptor EP2 signaling; P43116; EP2-expressing cells, cAMP HTRF FRET, PGE2 co-stimulation; induction, % at 25 µM; actives 0.83% (n = 260,000); AID 940;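 active = compounds whose cAMP rise, as percent of the full-agonist control response, exceeds 60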;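 also: rat C6 glioma line stably carrying human EP2 under a CMV promoter; the protocol text gives 20 µM as final concentration; 100% = response of wells given 1 µM PGE2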
# EP2 cAMP induct: EP2 receptor cAMP induction, counter-screens negative | C6 glioma EP2 cells, cAMP HTRF induction; plus low (about EC15) PGE2 agonist | shares compounds with EP2 modulator | actives 47% (n = 1,300) | AID 1080 | calls only at 20 µM (by protocol);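 active = cAMP induction above 50% in the main assay while under 30% in all four parallel counter assays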;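 also: rat C6 glioma cells stably expressing human EP2 receptor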
# * hit, by the source's call; i = inactive; x = no result shown; + = active, no number; ! = not active in a repeat. Sampled rows, rich in hits. Any-hit rate of the full collection: about 2.8%.
SMILES,NPY2 pot ag,NPY Y1 blocker,NPY Y2 blocker,PGE2 EP2 inh,NPY-Y1 PAM-ag,EP2 modulator,EP2 cAMP induct
CC1=CC(C)(C)N2C(=O)C3(SCC(=O)N3c3ccc(F)cc3)c3cc(C)cc1c32 (stereo not drawn),-22,16,13,3,-28,76*,+
Cc1nn2c(N3CCCC3)cc(C(C)C)nc2c1-c1ccccc1,7,-4,0,12,-12,75*,+
CN(c1ccccc1)c1nc(N2CCCC2)nc(-n2ccnc2)n1,-26,7,4,13,-8,82*,+
O=C1c2cccc3c(N4CCCCC4)ccc(c23)C(=O)N1CCO,-19,3,2,9,-21,-1,x
CC1CCN(c2ccccc2NC(=S)NC(=O)C(C)(C)C)CC1,-7,7,x,7,1,23,x
Cc1cc(-c2ccccc2)nc2cc(C(=O)N(Cc3ccccc3)Cc3ccccc3)nn12,-8,10,4,7,-19,72*,+
COC(=O)c1sccc1NC(=O)c1cc2c(s1)CCCC2,-6,18,14,x,-3,54,i
CCCCOc1cc(C)nc(NCc2ccccc2)n1,3,15,6,11,-3,78*,+
Cc1cccc(Cn2c(Cc3ccccc3)nc3ccccc32)c1,15,4,4,10,6,93*,+
COC(=O)COc1nsnc1N1CCOCC1,-9,-2,1,-1,1,-4,x
COc1ccc(N2CCN(c3nc4c(c(=O)n(C)c(=O)n4C)n3Cc3ccccc3)CC2)cc1,18,-11,3,-1,-10,69*,i
COc1cc(C(=O)Nc2ccc3nc(C)n(Cc4ccc(F)cc4)c(=O)c3c2)cc(OC)c1OC,x,x,x,7,x,-30,x
O=C(/C=C/Sc1ccccc1)c1ccc(Cl)cc1,-5,4,4,3,1,-28,x
CC(=O)c1ccc(NC(=O)CN2C(=O)C3CCCN3C(=O)c3ccccc32)cc1 (stereo not drawn),x,x,x,13,x,-9,x
Cc1ccccc1Cn1c(-c2cncs2)nc2ccccc21,19,-3,7,16,14,68*,i
Cc1ccc(C(Sc2ccccc2)C(Cn2cncn2)C(=O)c2ccccc2)cc1 (stereo not drawn),28,12,11,8,21,73*,+
Cc1ccc(C(C(=O)NC2CCCCC2)N(Cc2ccc3c(c2)OCO3)C(=O)c2ccco2)cc1 (stereo not drawn),x,x,x,7,x,46,x
CC(C)C(=O)c1cc2c(cc1NC(=O)c1ccccc1)OCCO2,-10,6,0,3,-45,71*,+
CN(C)c1ncc(S(=O)(=O)c2ccccc2)c(-c2ccccc2Cl)n1,16,2,4,5,5,66*,+
COc1ccc2cc(CN(Cc3cccnc3)C(=S)Nc3ccc(F)cc3)c(=O)[nH]c2c1,x,x,x,15,x,-41,x
CCOC(=O)c1cnc2c(c(C)nn2C)c1Oc1ccc(Cl)cc1,-23,8,10,3,-63,67*,+
O=C(c1cccs1)N1N=C(c2ccccc2)CC1c1ccc(O)cc1 (stereo not drawn),5,4,0,14,-5,74*,i
COc1ccc(OC(=O)c2cccc([N+](=O)[O-])c2)c(C(=O)/C=C/c2cccs2)c1,-4,0,0,11,-3,77*,i
COc1ccc(NC(=O)N(CCc2ccccc2)Cc2cc3cc(C)ccc3[nH]c2=O)cc1,x,x,x,6,x,-2,x
O=C1SC(Nc2cccc3ccccc23)C(=O)N1c1ccc(Br)cc1 (stereo not drawn),x,x,x,18,x,-10,x
SMILES,NPY2 pot ag,NPY Y1 blocker,NPY Y2 blocker,PGE2 EP2 inh,NPY-Y1 PAM-ag,EP2 modulator,EP2 cAMP induct
COC(=O)c1c(NC(=O)Cc2ccccc2)sc(C(=O)NC2CCCCC2)c1C,x,x,x,10,x,16,x
Cc1cc(C(=O)Cn2nc(C(=O)O)c3ccccc3c2=O)c(C)n1-c1cccc(C(F)(F)F)c1,-20,x,x,5,-19,9,x
CCc1cccc(C)c1NC(=O)CSc1nnc(-c2ccncc2)n1C,x,x,x,12,x,-4,x
Cc1ccccc1CSCC(=O)Nc1ccccc1-c1ccccc1,-18,14,9,0,-26,81*,+
Cc1ccc(C(=O)NCCCNc2ccc(C(F)(F)F)cc2[N+](=O)[O-])cc1,-1,5,13,6,-6,-7,x
CCOC(=O)c1c(NC(=O)CN2CCCCC2)sc2c1CCN(C(=O)OCC)C2,-10,56*,36*,x,-29,70*,+
Cc1ccc(S(=O)(=O)Nc2ccc3nc(-c4ccccn4)[nH]c3c2)cc1,x,x,x,12,x,-73,x
Cc1sc2ncnc(Sc3ccccc3C(=O)O)c2c1C,7,6,x,16,9,72*,i
Cc1ccc(-c2cc(N)c(=O)n(C(C)C(=O)NC3CC3)n2)o1 (stereo not drawn),x,x,x,7,x,-36,x
O=C(O)c1cccc(NC(=O)c2cccs2)c1,x,x,x,8,x,13,x
O=C(c1ccccc1F)N1CCC(n2cnc3cccnc32)CC1,x,x,x,5,x,1,x
Cc1ccnc(SCC(=O)n2c3c(c4ccccc42)CC(C)CC3)n1 (stereo not drawn),-21,17,1,-7,-29,74*,+
COc1ccccc1C1c2[nH]c3ccccc3c2CCN1Cc1cnc(C)s1 (stereo not drawn),-6,9,x,8,-10,80*,+
O=C(Oc1ccc(-c2nccc(-c3ccccn3)n2)cc1)c1cccc(C(F)(F)F)c1,-7,2,0,14,-12,67*,i
Brc1cccc(-c2nnc(SCc3ccon3)n2-c2ccccc2)c1,12,-5,3,5,16,52,i
COc1ccc(C(=O)NCC(=O)n2nc(C)cc2C)cc1OC,2,2,3,8,-19,66*,i
O=C(CN(C(=O)CCC(=O)Nc1nccs1)C1CCCC1)NCc1ccc(F)cc1,x,x,x,5,x,-26,x
CCOC(=O)/C(N=Nc1c(Br)cc(Br)cc1Br)=C(\C)O,-15,-3,1,8,4,68*,i
O=C1CSC(c2cn(-c3ccccc3)nc2-c2cc3ccccc3oc2=O)N1Cc1ccccc1 (stereo not drawn),-15,11,3,10,-28,45,x
Cc1ccc(C(=O)CSc2nnnn2C)c(C)c1,x,x,x,5,x,-21,x
COc1ccc(-n2c(SCC(=O)Nc3cccc(Cl)c3Cl)nc3ccccc3c2=O)cc1,x,x,x,4,x,-17,x
CCn1c(/C=C\c2ccccc2C)nc2ccccc2c1=O,-29,12,x,9,-17,16,x
CSc1nc(-c2ccc(Cl)cc2)nn1S(=O)(=O)c1ccccc1,13,5,7,13,0,85*,+
CCOC(=O)c1c(NC(=O)Cn2c(C)nc3ccccc32)sc2c1CCC2,9,-7,0,12,-10,43,x
CCC(c1nnnn1Cc1ccccc1)N(Cc1cc2ccc(C)c(C)c2[nH]c1=O)C1CCCC1 (stereo not drawn),x,x,x,7,x,24,x
Cc1cc(NC(=O)c2cc(-c3ccncc3)nc3c(C)cccc23)no1,-24,10,8,12,-4,65*,i
